Measurements taken from article PMC3401279 (ACS Chemical Biology, 2012).
“Also recorded” adds a separate entry of the source.

What was measured:
rTAAR7h = biological target: T1, rTAAR7h (Rattus norvegicus, UniProt Q923Y4); assay: cAMP-dependent CRE-SEAP reporter gene assay in transfected HEK293 cells, rTAAR7h; assay type: cell-based; conditions: ligand 10 μM
T1 sequence (Q923Y4 1-358): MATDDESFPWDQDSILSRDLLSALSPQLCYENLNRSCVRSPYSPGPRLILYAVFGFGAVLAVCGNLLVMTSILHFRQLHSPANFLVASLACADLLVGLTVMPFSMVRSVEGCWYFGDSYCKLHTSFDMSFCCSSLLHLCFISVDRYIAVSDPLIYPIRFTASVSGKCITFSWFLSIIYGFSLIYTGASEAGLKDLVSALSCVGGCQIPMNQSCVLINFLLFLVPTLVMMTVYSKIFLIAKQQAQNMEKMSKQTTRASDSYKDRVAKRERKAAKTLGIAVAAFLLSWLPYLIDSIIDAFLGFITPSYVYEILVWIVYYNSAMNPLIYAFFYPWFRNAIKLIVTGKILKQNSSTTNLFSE
Procedure, shortened: (§1)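 HEK293 cells were co-transfected with a TAAR plasmid and a cAMP-dependent secreted alkaline phosphatase reporter (CRE-SEAP). Receptors were expressed both unmodified and as fusions with an N-terminal bovine rhodopsin sequence (Rho tag) that aids surface expression. Transfected cells were incubated with test compound at 10 μM. Secreted phosphatase activity was quantified with a fluorescent substrate as the activation read-out. Triplicates ± s.d.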

[1] = tested on: mTAAR7f-SS (mTAAR7f Y132S, C133S); assay: cellular reporter gene assay, mutant mTAAR7f-SS; assay type: cell-based, mouse; conditions: mutant versus mTAAR7f, increase
[2] = tested on: mTAAR7e-YC (mTAAR7e S132Y, S133C); assay: cellular reporter gene assay, mutant mTAAR7e-YC; assay type: cell-based, mouse; conditions: mutant versus mTAAR7e; for decreased affinity of mTAAR7e-YC: decrease
mTAAR7e = biological target: T2, mTAAR7e (Mus musculus, UniProt Q5QD09); assay: cAMP-dependent CRE-SEAP reporter gene assay in transfected HEK293 cells, mTAAR7e; assay type: cell-based; conditions: ligand 10 μM
T2 sequence (Q5QD09 1-358): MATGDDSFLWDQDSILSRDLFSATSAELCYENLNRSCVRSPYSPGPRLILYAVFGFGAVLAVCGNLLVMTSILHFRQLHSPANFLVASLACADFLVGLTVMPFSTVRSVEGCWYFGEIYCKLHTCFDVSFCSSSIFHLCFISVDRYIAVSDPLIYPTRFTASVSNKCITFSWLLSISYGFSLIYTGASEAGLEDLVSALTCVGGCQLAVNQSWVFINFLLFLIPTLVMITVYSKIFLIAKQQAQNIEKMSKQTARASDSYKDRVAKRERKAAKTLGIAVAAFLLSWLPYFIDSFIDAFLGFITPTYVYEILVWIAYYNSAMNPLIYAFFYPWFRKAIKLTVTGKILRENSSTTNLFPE
Procedure, shortened: as §1

mTAAR7f = biological target: T3, mTAAR7f (Mus musculus, UniProt Q5QD08); assay: cAMP-dependent CRE-SEAP reporter gene assay in transfected HEK293 cells, mTAAR7f; assay type: cell-based; conditions: ligand 10 μM
T3 sequence (Q5QD08 1-358): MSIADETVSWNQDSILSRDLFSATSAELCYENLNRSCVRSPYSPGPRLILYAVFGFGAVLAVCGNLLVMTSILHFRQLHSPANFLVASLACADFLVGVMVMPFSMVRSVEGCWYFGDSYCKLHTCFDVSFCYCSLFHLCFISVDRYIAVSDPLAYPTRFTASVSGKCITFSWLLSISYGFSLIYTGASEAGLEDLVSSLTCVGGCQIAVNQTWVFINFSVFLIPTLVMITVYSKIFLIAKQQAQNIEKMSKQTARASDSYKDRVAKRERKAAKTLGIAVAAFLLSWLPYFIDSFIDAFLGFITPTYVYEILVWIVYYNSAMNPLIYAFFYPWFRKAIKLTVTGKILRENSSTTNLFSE
Procedure, shortened: as §1

rTAAR7d = biological target: T4, rTAAR7d (Rattus norvegicus, UniProt Q923X5); assay: cAMP-dependent CRE-SEAP reporter gene assay in transfected HEK293 cells, rTAAR7d; assay type: cell-based; conditions: ligand 10 μM
T4 sequence (Q923X5 1-358): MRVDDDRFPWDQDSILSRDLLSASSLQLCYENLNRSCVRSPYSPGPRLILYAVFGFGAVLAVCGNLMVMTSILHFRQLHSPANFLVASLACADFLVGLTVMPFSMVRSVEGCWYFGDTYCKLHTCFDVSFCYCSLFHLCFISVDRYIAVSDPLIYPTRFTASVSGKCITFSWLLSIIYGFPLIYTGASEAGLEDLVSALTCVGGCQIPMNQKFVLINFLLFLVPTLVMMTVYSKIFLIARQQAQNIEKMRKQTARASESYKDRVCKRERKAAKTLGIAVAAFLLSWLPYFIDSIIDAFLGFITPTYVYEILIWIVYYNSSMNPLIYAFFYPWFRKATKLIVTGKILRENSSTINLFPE
Procedure, shortened: as §1

mTAAR7b = biological target: T5, mTAAR7b (Mus musculus, UniProt Q5QD11); assay: cAMP-dependent CRE-SEAP reporter gene assay in transfected HEK293 cells, mTAAR7b; assay type: cell-based; conditions: ligand 10 μM
T5 sequence (Q5QD11 1-358): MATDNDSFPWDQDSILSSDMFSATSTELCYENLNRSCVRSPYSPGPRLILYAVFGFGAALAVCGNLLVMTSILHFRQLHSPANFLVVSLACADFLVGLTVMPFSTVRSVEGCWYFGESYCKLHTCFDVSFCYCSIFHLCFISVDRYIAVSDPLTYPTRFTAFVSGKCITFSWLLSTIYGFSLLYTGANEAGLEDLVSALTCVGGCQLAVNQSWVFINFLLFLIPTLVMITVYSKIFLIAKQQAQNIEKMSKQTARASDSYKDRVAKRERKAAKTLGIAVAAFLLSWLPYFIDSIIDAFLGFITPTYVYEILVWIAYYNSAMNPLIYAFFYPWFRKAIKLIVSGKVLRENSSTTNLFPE
Procedure, shortened: as §1

rTAAR7b = biological target: T6, rTAAR7b (Rattus norvegicus, UniProt Q923X8); assay: cAMP-dependent CRE-SEAP reporter gene assay in transfected HEK293 cells, rTAAR7b; assay type: cell-based; conditions: ligand 10 μM
T6 sequence (Q923X8 1-358): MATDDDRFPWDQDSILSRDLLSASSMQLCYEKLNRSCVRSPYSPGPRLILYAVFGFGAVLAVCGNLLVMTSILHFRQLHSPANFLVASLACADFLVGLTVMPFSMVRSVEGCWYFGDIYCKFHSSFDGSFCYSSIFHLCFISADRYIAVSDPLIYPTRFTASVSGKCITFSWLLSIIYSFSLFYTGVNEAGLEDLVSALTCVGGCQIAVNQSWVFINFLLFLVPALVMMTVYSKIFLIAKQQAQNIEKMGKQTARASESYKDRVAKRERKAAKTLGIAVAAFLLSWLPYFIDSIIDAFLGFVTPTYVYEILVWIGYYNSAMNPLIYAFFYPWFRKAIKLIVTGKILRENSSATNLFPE
Procedure, shortened: as §1

TAAR4 = conditions: cited from earlier work
rodents = conditions: carnivore odor; cited from earlier work
TAAR5 = conditions: cited from earlier work

**Q.** For `CN(C)CCc1ccccc1` [ligand 6, N,N-dimethyl-2-phenylethylamine], which “activation of rTAAR7h (reporter response)” value (rTAAR7h) is on record?
**A.** respond; also recorded: activated

**Q.** What about the “increases in affinity of mTAAR7f-SS” value [1] of the same compound?
**A.** > 1,000 fold

**Q.** What about the “decreased affinity of mTAAR7e-YC” value [2] of the same compound?
**A.** > 1,000 fold

**Q.** And the “activation of mTAAR7e (reporter response)” value (mTAAR7e)?
**A.** respond; also recorded: activated

**Q.** Which “activation of mTAAR7f (reporter response)” value (mTAAR7f) does the source give for `CN(C)C1CCCCC1` [ligand 10, N,N-dimethylcyclohexylamine] here?
**A.** respond; also recorded: activated

**Q.** What about the “activation of rTAAR7d (reporter response)” value (rTAAR7d) of the same compound?
**A.** respond; also recorded: activated

**Q.** What about the “activation of mTAAR7b (reporter response)” value (mTAAR7b) of the same compound?
**A.** respond; also recorded: activated

**Q.** What about the “activation of rTAAR7b (reporter response)” value (rTAAR7b) of the same compound?
**A.** respond; also recorded: activated

**Q.** What about the “enhanced affinity of mTAAR7e-YC” value ([2]; increase) of the same compound?
**A.** > 1,000 fold

**Q.** With `NCCc1ccccc1` [ligand 3, 2-phenylethylamine] as the compound, how does the TAAR4 agonist (TAAR4) read?
**A.** agonist

**Q.** What about the “behavioral effect of odor on rodents” value (rodents) of the same compound?
**A.** repels rodents

**Q.** For `COc1ccc2[nH]cc(CCN(C)C)c2c1` [ligand 7, 5-methoxy-N,N-dimethyltryptamine], which “increases in affinity of mTAAR7f-SS” value [1] is on record?
**A.** > 1,000 fold

**Q.** What about the “decreased affinity of mTAAR7e-YC” value [2] of the same compound?
**A.** > 1,000 fold

**Q.** With `CN(C)C` [ligand 4, trimethylamine] as the compound, how does the TAAR5 agonist (TAAR5) read?
**A.** agonist
